Common to all, as to assay type: functional, cell-based
Assay [1] deals with 3T3-L1. Description: Inhibition of TNF-alpha induced lipolysis in mouse 3T3-L1 adipocytes assessed as reduction in glycerol release at 2.5 to 25 uM measured after 4 hrs by glycerol reagent based assay. Conditions: dose 2.5-25 µM. Put shortly: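 Mature 3T3-L1 adipocytes (full MDI: 0.5 mM IBMX, 1 µM DEX, 1.72 µM insulin), refed day 6, then compound (2.5, 10, 25 µM) or DMSO for 3 days. Overnight 0.75 nM TNFα (or BSA/PBS vehicle), then 4 h in low-glucose DMEM + 2% BSA with TNFα. Medium glycerol by Free Glycerol Reagent, normalized to BCA lysate protein.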

Assay [2] concerns 3T3-L1. Nature of the assay: Induction of adipogenic differentiation in mouse 3T3-L1 cells assessed as increase in PPARgamma mRNA expression by RT-PCR analysis. Particulars: dose 2.5-25 µM. The procedure, abridged:
(§1)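 3T3-L1 preadipocytes induced 2 days post-confluence with half-strength MDI (IBMX, DEX, insulin in high-glucose DMEM + 10% FBS); compound (2.5, 10, 25 µM, DMSO 1,000× stocks) added at induction and at day-3 feeding (DMEM + 10% FBS, 0.43 µM insulin). RNA harvested 4 days post-MDI; reverse-transcription qPCR, normalized to Nono; compared with DMSO controls.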

Assay [3] concerns 3T3-L1. Nature of the assay: Induction of adipogenic differentiation in mouse 3T3-L1 cells assessed as increase in FABP4 mRNA expression by RT-PCR analysis. Particulars: dose 2.5-25 µM. Put shortly: as §1
Assay [4] relates to 3T3-L1. Nature of the assay: Induction of adipogenic differentiation in mouse 3T3-L1 cells at 2.5 to 25 uM measured after 4 days by Oil Red O staining. Conditions: dose 2.5-25 µM, time 4.0 day.
The subject of assay [5] is 3T3-L1. Description: Induction of adipogenic differentiation in mouse 3T3-L1 cells assessed as increase in AdipoQ mRNA expression by RT-PCR analysis. Particulars: dose 2.5-25 µM. Put shortly:
as §1

The source made the active and inactive calls. The rule behind the calls is not given here.

Regarding `CC(=O)OC/C(C)=C\Cc1cc(/C=C\C(=O)O)cc(C/C=C(/C)CO)c1O`, in assay [1], the inhibition result is “Active”. In addition, the result in assay [2], in assay [3], in assay [4] and in assay [5] was Active.
In the case of `CC(C)=CCc1cc(/C=C/C(=O)O)cc(C/C=C(\C)CO)c1O`, the inhibition result in assay [1] was “inactive”. Moreover, the outcome in assay [2], in assay [3], in assay [4] and in assay [5] was Active.
Take `CC(=O)OC/C(C)=C\Cc1cc(/C=C/C(=O)O)cc(C/C=C(/C)CO)c1O`: the inhibition entry in assay [1] is “Active”. Also, the result in assay [2], in assay [3], in assay [4] and in assay [5] was Active.
With `CC(C)=CCc1cc(/C=C/C(=O)O)cc(C/C=C(/C)CO)c1O`, the inhibition result in assay [1] was “inactive”. Besides, the result in assay [4] was Active.

Source of the values: ChEMBL document CHEMBL4837191, “Prenylated Coumaric Acids from Artemisia scoparia Beneficially Modulate Adipogenesis” (J Nat Prod, 2021).
